The results in this text go back to ChEMBL document CHEMBL2176874, “1-(sulfonyl)-5-(arylsulfonyl)indoline as activators of the tumor cell specific M2 isoform of pyruvate kinase” (Bioorg Med Chem Lett, 2012).

In series [1] the target is Pyruvate kinase PKM (Homo sapiens) (UniProt P14618). Nature of the series: Activation of human pyruvate kinase M2 using phosphoenolpyruvate as substrate by kinaseGlo assay relative to control. The method in brief:
(§1)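 Cell-free enzymatic pyruvate kinase activity assay. Maximal activation is expressed as the percentage rise in enzyme activity above basal level, with 0% set as enzyme activity without compound.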

Series [2] shares this target. The series can be described thus: Activation of human pyruvate kinase M2 using phosphoenolpyruvate as substrate assessed as concentration required for 50% activation by kinaseGlo assay. For orientation: Kinase-Glo reads ATP consumption through a luciferase reaction.
Series [3] is described as follows: Half life in human liver microsomes at 1 uM by LC-MS/MS analysis. Background: Microsomes from liver hold many membrane-bound enzymes, among them those of drug oxidation.
In series [4] the target is Pyruvate kinase PKLR (Homo sapiens) (UniProt P30613). Nature of the series: Activation of human pyruvate kinase R using phosphoenolpyruvate as substrate assessed as concentration required for 50% activation by kinaseGlo assay.
Series [5] concerns the target Pyruvate kinase PKM (Homo sapiens) (UniProt P14618). Nature of the series: Activation of human pyruvate kinase M1 using phosphoenolpyruvate as substrate by kinaseGlo assay relative to control. In a few lines: as §1
Series [6] can be described thus: Apparent permeability from apical to basal side of human Caco2 cells at 10 uM after 90 mins by LC-MS/MS analysis. Conditions: Caco-2. Background: Passage across Caco-2 layers is used to estimate intestinal permeability.
In series [7] the target is Pyruvate kinase PKM (Homo sapiens) (UniProt P14618). The series can be described thus: Activation of human pyruvate kinase M1 using phosphoenolpyruvate as substrate by kinaseGlo assay.
Series [8] has as its target Pyruvate kinase PKLR (Homo sapiens) (UniProt P30613). The series can be described thus: Activation of human pyruvate kinase L using phosphoenolpyruvate as substrate assessed as concentration required for 50% activation by kinaseGlo assay.
A further series addresses hERG (KCNH2) (Homo sapiens, UniProt Q12809). Nature of the series: Inhibition of human ERG expressed in CHO cells at 1 uM measured up to 3 mins by whole cell patch clamp assay. The format is cell-based. Particulars: CHO cells expressing human ERG.
For series [9], the target named is Pyruvate kinase PKLR (Homo sapiens) (UniProt P30613). The series can be described thus: Activation of human pyruvate kinase R using phosphoenolpyruvate as substrate by kinaseGlo assay relative to control. In a few lines: as §1
Series [10] in a line: Serum protein binding in human at 1 uM after 5 hrs by LC-MS/MS analysis. The format is ADME, cell-free. Conditions: read-out: PB (converted).
Series [11] can be described thus: Apparent permeability from basal to apical side of human Caco2 cells at 10 uM after 90 mins by LC-MS/MS analysis. Conditions: Caco-2.
The target of series [12] is Pyruvate kinase PKLR (Homo sapiens) (UniProt P30613). The series can be described thus: Activation of human pyruvate kinase L using phosphoenolpyruvate as substrate by kinaseGlo assay relative to control. In a few lines: as §1
Series [13] is described as follows: Efflux ratio of apparent permeability from basal to apical to apical to basal side of human Caco2 cells at 10 uM after 90 mins by LC-MS/MS analysis. Conditions: Caco-2.

SMILES strings stand for the structures. Activity calls are given as the source filed them. No cut-off for these calls is given here.

Sequence of Pyruvate kinase PKM (Homo sapiens) (P14618 2-531 limits assumed): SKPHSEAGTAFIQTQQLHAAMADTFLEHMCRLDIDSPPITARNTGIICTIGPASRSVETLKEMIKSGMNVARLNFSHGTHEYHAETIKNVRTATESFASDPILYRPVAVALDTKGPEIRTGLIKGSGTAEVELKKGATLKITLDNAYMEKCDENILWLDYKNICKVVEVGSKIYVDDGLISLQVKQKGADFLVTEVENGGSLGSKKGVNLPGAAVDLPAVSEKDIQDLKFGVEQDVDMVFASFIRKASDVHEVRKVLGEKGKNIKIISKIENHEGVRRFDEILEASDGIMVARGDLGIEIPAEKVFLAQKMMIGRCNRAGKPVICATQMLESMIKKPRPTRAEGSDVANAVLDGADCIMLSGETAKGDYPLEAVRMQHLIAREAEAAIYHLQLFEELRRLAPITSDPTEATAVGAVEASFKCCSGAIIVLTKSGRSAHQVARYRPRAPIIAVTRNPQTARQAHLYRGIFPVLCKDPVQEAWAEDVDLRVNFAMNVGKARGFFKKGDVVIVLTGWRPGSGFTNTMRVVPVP
Sequence of Pyruvate kinase PKLR (Homo sapiens) (P30613 whole entry, looked up): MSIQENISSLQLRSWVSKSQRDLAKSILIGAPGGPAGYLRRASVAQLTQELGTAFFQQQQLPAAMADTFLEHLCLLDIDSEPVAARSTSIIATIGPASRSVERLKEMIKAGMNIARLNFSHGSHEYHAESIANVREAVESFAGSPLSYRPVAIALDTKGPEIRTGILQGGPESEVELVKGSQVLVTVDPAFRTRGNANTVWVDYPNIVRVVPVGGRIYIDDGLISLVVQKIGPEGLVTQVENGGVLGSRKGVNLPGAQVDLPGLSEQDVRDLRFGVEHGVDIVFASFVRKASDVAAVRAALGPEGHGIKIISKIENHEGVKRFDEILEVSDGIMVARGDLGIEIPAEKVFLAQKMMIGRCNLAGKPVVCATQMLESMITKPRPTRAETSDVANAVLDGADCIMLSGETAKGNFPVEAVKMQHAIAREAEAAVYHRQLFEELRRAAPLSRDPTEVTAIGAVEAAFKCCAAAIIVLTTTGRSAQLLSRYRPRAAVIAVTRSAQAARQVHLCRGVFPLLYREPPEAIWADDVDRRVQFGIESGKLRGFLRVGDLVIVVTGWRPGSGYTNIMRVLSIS
Sequence of hERG (KCNH2) (Q12809 whole entry): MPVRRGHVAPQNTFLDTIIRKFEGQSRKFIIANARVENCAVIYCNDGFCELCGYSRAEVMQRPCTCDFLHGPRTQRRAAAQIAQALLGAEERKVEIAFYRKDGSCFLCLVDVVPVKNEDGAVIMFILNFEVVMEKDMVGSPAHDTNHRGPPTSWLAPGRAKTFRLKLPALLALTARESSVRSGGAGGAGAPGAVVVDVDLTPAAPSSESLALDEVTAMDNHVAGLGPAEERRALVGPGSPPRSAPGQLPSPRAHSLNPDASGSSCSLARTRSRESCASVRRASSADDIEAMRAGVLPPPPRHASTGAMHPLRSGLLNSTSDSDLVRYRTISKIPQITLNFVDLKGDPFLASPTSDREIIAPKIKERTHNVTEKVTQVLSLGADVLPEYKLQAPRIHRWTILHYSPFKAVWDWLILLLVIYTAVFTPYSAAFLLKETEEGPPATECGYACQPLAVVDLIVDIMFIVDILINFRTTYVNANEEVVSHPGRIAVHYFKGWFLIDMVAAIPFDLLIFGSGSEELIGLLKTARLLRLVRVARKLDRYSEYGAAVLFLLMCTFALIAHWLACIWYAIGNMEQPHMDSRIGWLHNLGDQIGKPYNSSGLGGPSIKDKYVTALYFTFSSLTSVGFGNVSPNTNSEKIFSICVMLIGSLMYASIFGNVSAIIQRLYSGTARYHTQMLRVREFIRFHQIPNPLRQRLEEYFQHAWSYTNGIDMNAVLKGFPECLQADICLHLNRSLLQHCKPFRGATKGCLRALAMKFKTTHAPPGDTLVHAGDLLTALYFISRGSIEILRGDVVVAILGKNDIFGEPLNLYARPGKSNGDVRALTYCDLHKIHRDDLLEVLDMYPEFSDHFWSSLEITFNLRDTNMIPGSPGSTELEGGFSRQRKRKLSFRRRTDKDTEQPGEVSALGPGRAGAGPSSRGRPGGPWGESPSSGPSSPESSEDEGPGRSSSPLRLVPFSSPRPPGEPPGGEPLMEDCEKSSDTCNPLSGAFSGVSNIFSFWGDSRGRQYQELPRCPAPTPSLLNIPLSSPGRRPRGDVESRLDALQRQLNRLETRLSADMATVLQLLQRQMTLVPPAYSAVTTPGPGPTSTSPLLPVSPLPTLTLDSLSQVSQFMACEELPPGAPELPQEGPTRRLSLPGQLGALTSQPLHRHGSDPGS

For the molecule `CCS(=O)(=O)N1CCc2cc(C(=O)CSc3ccc4c(c3)OCCCO4)ccc21`, the max activation in [1] came out at 149%. In addition, the Activity in [2] came out at 0.51 µM. This molecule also had a half-life at 1 µM in series [3] (liver microsomes) of 1.4 min.

Consider `O=S(=O)(c1ccc2c(c1)CCN2S(=O)(=O)c1ccccc1)c1ccc2c(c1)OCCO2`, for which the max activation in [1] was found to be 122%. For the same molecule, the Activity in series [2] is 0.093 µM.

Turning to `CCS(=O)(=O)N1CCc2cc(S(=O)(=O)c3ccc4c(c3)OCCO4)ccc21`, the max activation in series [1] worked out at 89%. In [2], the Activity was found to be 0.027 µM.

For the molecule `CC1Cc2cc(S(=O)(=O)c3ccc4c(c3)OCCO4)ccc2N1S(=O)(=O)c1ccccc1` (racemic), the max activation in series [1] is 134%. For the same molecule, the Activity in series [2] stood at 0.6 µM.

`CC1Cc2cc(S(=O)(=O)c3ccc4c(c3)OCCO4)ccc2N1S(=O)(=O)Cc1ccccc1` (racemic) registered a max activation in series [1] of 111%. Also, the Activity in series [2] was 1.6 µM.

Molecule `CC1Cc2cc(S(=O)(=O)Nc3ccc4c(c3)OCCO4)ccc2N1S(C)(=O)=O` (racemic) showed a max activation in series [1] of 25.5%. For the same molecule, in [2], the Activity is 51 µM.

For the molecule `O=S(=O)(c1ccc2c(c1)CCN2S(=O)(=O)C1CC1)c1ccc2c(c1)OCCO2`, in series [1], the max activation was found to be 105%. Further, in [2], the Activity is 0.017 µM.

`COc1cccc(S(=O)(=O)N2c3ccc(S(=O)(=O)c4ccc5c(c4)OCCO5)cc3CC2C)c1` (racemic) returned a max activation in [1] of 119%. For the same molecule, in series [2], the Activity was 0.8 µM.

For the molecule `CCN(c1ccc(S(=O)(=O)c2ccc3c(c2)OCCO3)cc1)S(C)(=O)=O`, the max activation in series [1] came out at 100%. For the same molecule, the Activity in series [2] stood at 41 µM.

Take `O=S(=O)(c1ccc2c(c1)CN(S(=O)(=O)c1ccccc1)C2)c1ccc2c(c1)OCCO2`: in series [1], the max activation was determined as 140%. Besides, the Activity in series [2] was 0.061 µM.

`CS(=O)(=O)N1CCCc2cc(C(=O)CSc3ccc4c(c3)OCCO4)ccc21`: the max activation in series [1] was determined as 107%. Also, in series [2], the Activity is 1.3 µM.

`CS(=O)(=O)N1CCc2c1cc(F)c(S(=O)(=O)c1ccc3c(c1)OCCO3)c2F` registered a max activation in series [1] of 78%. Moreover, the Activity in series [2] amounted to 0.079 µM.

For the molecule `CS(=O)(=O)N1CCc2cc(S(=O)(=O)c3ccc4c(c3)OCCO4)ccc21`, the Activity in series [4] is over 100 µM; in [8], over 100 µM; in series [2], 0.045 µM. In addition, the max activation entry in series [5] was “inactive”. In addition, the max activation in series [1] was 106%; in series [9] it was 34%; in series [12] it was 33%. In series [6], the Papp A→B at 1.5 h, 10 µM was determined as 37.5 ×10⁻⁶ cm/s. Also, the outcome in series [7] was inactive. Moreover, on hERG (KCNH2), the inhibition at 0.05 h, 1 µM came out at 9%. Besides, the fraction unbound at 5 h, 1 µM in [10] was 0.059. In [11], the Papp B→A at 1.5 h, 10 µM came to 43 ×10⁻⁶ cm/s. Also, the efflux ratio at 1.5 h, 10 µM in [13] came out at 1.14. The same molecule returned a half-life at 1 µM in [3] (microsomes) of 26 min.

`CC(C)CS(=O)(=O)N1Cc2ccc(S(=O)(=O)c3ccc4c(c3)OCCO4)cc2C1`: the max activation in [1] came out at 91.5%. In series [2], the Activity is 0.189 µM.

Consider `CC1Cc2cc(C(=O)CSc3ccc4c(c3)OCCO4)ccc2N1S(C)(=O)=O` (racemic), for which the max activation in series [1] stood at 164%. Moreover, in series [2], the Activity worked out at 0.55 µM. The same molecule gave a half-life at 1 µM in series [3] (liver microsomes) of 3.4 min.

Turning to `CC1Cc2cc(NS(=O)(=O)c3ccc4c(c3)OCCO4)ccc2N1S(C)(=O)=O` (racemic), the max activation in series [1] was 32.5%. Moreover, the Activity in [2] is over 100 µM.

With `Cc1cn(S(C)(=O)=O)c2ccc(S(=O)(=O)c3ccc4c(c3)OCCO4)cc12`, the max activation in series [1] is 154%. Also, the Activity in series [2] came to 2.72 µM.

As to `CC1Cc2cc(S(=O)(=O)c3ccc4c(c3)OCCO4)ccc2N1S(=O)(=O)c1c(F)cccc1F` (racemic), the max activation in series [1] was found to be 168%. Further, in series [2], the Activity came to 0.5 µM.

In the case of `CCS(=O)(=O)N1Cc2ccc(S(=O)(=O)c3ccc4c(c3)OCCO4)cc2C1`, in [1], the max activation was found to be 35%. Also, in series [2], the Activity came out at 0.02 µM.

In series [1], `CC(C)N(c1ccc(S(=O)(=O)c2ccc3c(c2)OCCO3)cc1)S(C)(=O)=O` came in with a max activation of 194%. The Activity in series [2] amounted to 2.8 µM.

`CS(=O)(=O)Nc1ccc(C(=O)CSc2ccc3c(c2)OCCO3)cc1` yielded a max activation in [1] of 140%. Moreover, the Activity in series [2] was 2.5 µM. In series [3] (microsomes), this molecule returned a half-life at 1 µM of 3.3 min.

`CS(=O)(=O)N1Cc2ccc(S(=O)(=O)c3ccc4c(c3)OCCO4)cc2C1` came in with a max activation in series [1] of 125%. In series [6], the Papp A→B at 1.5 h, 10 µM came out at 30.4 ×10⁻⁶ cm/s. The same molecule displayed an inhibition at 0.05 h, 1 µM against hERG (KCNH2) of 7.3%. In addition, the fraction unbound at 5 h, 1 µM in series [10] was 0.091. Besides, the Papp B→A at 1.5 h, 10 µM in [11] was 32.4 ×10⁻⁶ cm/s. In series [2], the Activity came out at 0.017 µM. Moreover, in series [13], the efflux ratio at 1.5 h, 10 µM was 1.06. Moreover, the half-life at 1 µM in series [3] (liver microsomes) is over 45 min.

On to `CC1Cc2cc(S(=O)(=O)c3ccc4c(c3)OCCO4)ccc2N1S(=O)(=O)c1ccc(F)cc1` (racemic), for which, in series [1], the max activation amounted to 159%. For the same molecule, the Activity in [2] came out at 0.6 µM.

Consider `CS(=O)(=O)N1CCCc2cc(S(=O)(=O)c3ccc4c(c3)OCCO4)ccc21`, for which the max activation in [1] stood at 152%. The Activity in series [2] came to 2.3 µM.

As for `CC1Cc2cc(C(=O)c3ccc4c(c3)OCCO4)ccc2N1S(C)(=O)=O` (racemic), the result in series [2] was inactive.

The molecule `CCS(=O)(=O)N1CCc2cc(C(=O)CSc3ccc(F)cc3F)ccc21` came in with a max activation in [1] of 171%. In [2], the Activity was 4.1 µM.

For `CC1Cc2cc(S(=O)(=O)c3ccc4c(c3)OCCO4)ccc2N1S(C)(=O)=O` (racemic), in series [1], the max activation was 148%. Besides, the Papp A→B at 1.5 h, 10 µM in [6] was 20.4 ×10⁻⁶ cm/s. Further, the fraction unbound at 5 h, 1 µM in [10] was 0.075. Also, in series [11], the Papp B→A at 1.5 h, 10 µM is 12.1 ×10⁻⁶ cm/s. The Activity in series [2] came to 2 µM. Further, in series [13], the efflux ratio at 1.5 h, 10 µM is 0.59. For the same molecule, the half-life at 1 µM in series [3] (liver microsomes) came out at 31.5 min.

`CCN(c1ccc(S(=O)(=O)c2ccc3c(c2)OCCO3)c(C)c1)S(C)(=O)=O`: in [1], the max activation was found to be 160%. In addition, the Activity in series [2] came to 2.7 µM.

For `O=P(O)(O)OC[C@H]1O[C@@](O)(COP(=O)(O)O)[C@@H](O)[C@@H]1O`, the max activation in series [1] is 148%. In addition, the Activity in series [2] came to 0.08 µM.

In turn, `O=S(=O)(c1ccc2c(c1)CCN2S(=O)(=O)c1cccc(F)c1)c1ccc2c(c1)OCCO2` registered a max activation in series [1] of 87%. The Activity in [2] turned out to be 0.03 µM.

In series [1], `CS(=O)(=O)n1ccc2cc(S(=O)(=O)c3ccc4c(c3)OCCO4)ccc21` yielded a max activation of 98%. For the same molecule, in series [2], the Activity was 0.023 µM.

In series [1], `CCS(=O)(=O)N1CCc2cc(C(=O)CSc3cccc(OC)c3)ccc21` had a max activation of 110%. Also, the Activity in [2] turned out to be 2.4 µM.

For orientation: half-life means how long it takes for the measured level to halve. A lower half-life goes with rapid decline. By Papp A→B is commonly meant how fast a substance crosses the layer from the apical side. For orientation: inhibition means the percentage by which the read-out fell short of the control. The low end stands for a response near the control, the high end for a response far below the control. As a reminder, the Papp B→A is the apparent permeability from the basolateral to the apical side of a cell layer. A word on the efflux ratio: it is a quotient of directional permeabilities that is used to spot active efflux.
